The record followed here is publication PMC6467287 (Bioorganic & medicinal chemistry letters, 2018).

A value given as a limit tells only on which side of the number the result lay.

The subject of data set [1] is MCF7 breast cancer cells. Briefly: Effects on MCF7 cells. The format is cell-based. Conditions: for cytotoxicity of C17 hydrolysis products: viability of MCF7 cells.
Data set [2] deals with DUBs (decomposition of high molecular weight ubiquitinated proteins, HMW-Ub) in HEK 293T cell lysates. The format is biochemical. Conditions: for DUB inhibitory activity, SAR statement in words: ring B amine modification; for stabilization of the HMW-Ub pool (in words): HEK 293T HA-Ub lysates, 37 °C; for increase of inhibitory potency (factor): relative to C4.
Data set [3] addresses T1, SENP6 (Homo sapiens, UniProt Q9GZR1).
T1 sequence (Q9GZR1 628-1112): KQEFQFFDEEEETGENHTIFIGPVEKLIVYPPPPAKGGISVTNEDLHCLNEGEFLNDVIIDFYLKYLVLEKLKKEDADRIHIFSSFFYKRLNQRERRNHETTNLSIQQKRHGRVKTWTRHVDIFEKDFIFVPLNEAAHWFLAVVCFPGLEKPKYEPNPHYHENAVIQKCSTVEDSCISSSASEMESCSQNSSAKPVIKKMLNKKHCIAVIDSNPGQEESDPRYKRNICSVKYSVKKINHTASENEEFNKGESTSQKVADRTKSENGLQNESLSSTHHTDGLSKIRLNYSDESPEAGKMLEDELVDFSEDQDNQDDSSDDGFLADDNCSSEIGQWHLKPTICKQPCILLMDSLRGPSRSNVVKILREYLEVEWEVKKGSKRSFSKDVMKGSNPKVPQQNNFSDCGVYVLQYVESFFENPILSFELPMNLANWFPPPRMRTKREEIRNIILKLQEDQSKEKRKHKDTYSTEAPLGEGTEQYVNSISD
As to the kind of experiment: SENP6-catalyzed deSUMOylation of RanGap. The class given is biochemical. The note with it: 30 min at room temperature with inhibitor. In short, it runs like this: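 His6-tagged SENP6 catalytic domain (aa 628-1112, 200 nM) was preincubated with test compound for 30 min at room temperature. SUMOylated His6-RanGap1 catalytic domain (aa 418-588, 3 μM) was then added for 10 min at 37 °C. Reactions were quenched in Laemmli buffer, resolved by SDS-PAGE and blotted with anti-His6 antibody.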

Data set [4] has as its system K562 leukemia cells. As to the kind of experiment: Effects on K562 leukemia cells. The format is cell-based. Conditions: for accumulation of K48-linked HMW-Ub / Bcr-Abl level: 50 μM, 2 h; for Bcr-Abl level: anti-Abl immunoblot. In short, it runs like this:
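K562 cells were treated with test compound (50 μM, 2 h) and immunoblotted for K48-linked ubiquitin and for Bcr-Abl (anti-Abl); Bcr-Abl was also tested over a dose range. For the bortezomib series, cells got test compound (50 μM) with or without bortezomib (6 μM) for 4 h. Lysates were sonicated in SDS before PAGE. Cell cycle was read by FACS, scoring G1 and sub-G1 (apoptotic) cells.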
Background: A western blot detects proteins with antibodies after separation by electrophoresis.

For data set [5], the system named is endogenous K48-linked HMW ubiquitin pool in untransfected HEK 293T lysates. The format is biochemical. Conditions: read-out: EC50 for stabilization of the endogenous K48-linked HMW ubiquitin pool.
Data set [6] concerns 26S proteasome (flux through the ubiquitin-proteasome system). Briefly: G76VUb-GFP assay in HEK 293T cells. The format is cell-based. Conditions: HEK 293T cells expressing G76VUb-GFP.
Data set [7] relates to DUBs (USP9x, USP19, USP7/8, USP28/15, UCHL5, UCHL3, UCHL1) in HEK 293T cell lysates. Briefly: HA-Ub-VS activity profiling of HEK 293T cell lysates. The format is biochemical. In short, it runs like this: (§1)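 HEK 293T lysate (1.5 mg/ml) was treated with test compound (25 μM) or DMSO, then HA-Ub-VS (1.5 μM) was added, or both were added together. Timed aliquots were anti-HA blotted. For the dilution test, lysate (15 mg/ml) was preincubated with compound (250 μM) for 30 min, diluted tenfold, then given HA-Ub-VS (1.5 μM). USP7 was read by anti-USP7 blot as the probe-shifted band.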

Data set [8] concerns the target DUBs (USP9x, USP19, USP7/8, USP28/15, UCHL5, UCHL3, UCHL1) in HEK 293T cell lysates (Homo sapiens, UniProt Q93009). The description is as above. The format is biochemical. Conditions: HEK 293T cell lysate. In short, it runs like this: as §1
Data set [9] has as its system trypsin. Briefly: Trypsin-catalyzed hydrolysis of diarylcarbonates. The class given is biochemical. In short, it runs like this:
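The diarylcarbonate served as substrate for trypsin. Hydrolysis velocity was measured across substrate concentrations, and Km and kcat were derived from the velocity versus substrate concentration plot.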

Data set [10] has as its target USP9x (Homo sapiens, UniProt Q93008). Briefly: Time-dependent inhibition of recombinant USP9x. The format is biochemical. The note with it: read-out: kon of commercially available DUB inhibitors (range).
Data set [11] concerns NCc1ccc(OC(=O)Oc2ccc3ccccc3c2)cc1. Briefly: purified protein, by the assay type. Conditions: other: chymotrypsin; 37.0 °C.
In data set [12] the test system is N/N=C/NCc1ccc(OC(=O)Oc2ccc3ccccc3c2)cc1. Briefly: purified protein, by the assay type. Conditions: other: chymotrypsin; 37.0 °C.

Sequence of DUBs (USP9x, USP19, USP7/8, USP28/15, UCHL5, UCHL3, UCHL1) in HEK 293T cell lysates (Homo sapiens, UniProt Q93009) (Q93009 whole entry): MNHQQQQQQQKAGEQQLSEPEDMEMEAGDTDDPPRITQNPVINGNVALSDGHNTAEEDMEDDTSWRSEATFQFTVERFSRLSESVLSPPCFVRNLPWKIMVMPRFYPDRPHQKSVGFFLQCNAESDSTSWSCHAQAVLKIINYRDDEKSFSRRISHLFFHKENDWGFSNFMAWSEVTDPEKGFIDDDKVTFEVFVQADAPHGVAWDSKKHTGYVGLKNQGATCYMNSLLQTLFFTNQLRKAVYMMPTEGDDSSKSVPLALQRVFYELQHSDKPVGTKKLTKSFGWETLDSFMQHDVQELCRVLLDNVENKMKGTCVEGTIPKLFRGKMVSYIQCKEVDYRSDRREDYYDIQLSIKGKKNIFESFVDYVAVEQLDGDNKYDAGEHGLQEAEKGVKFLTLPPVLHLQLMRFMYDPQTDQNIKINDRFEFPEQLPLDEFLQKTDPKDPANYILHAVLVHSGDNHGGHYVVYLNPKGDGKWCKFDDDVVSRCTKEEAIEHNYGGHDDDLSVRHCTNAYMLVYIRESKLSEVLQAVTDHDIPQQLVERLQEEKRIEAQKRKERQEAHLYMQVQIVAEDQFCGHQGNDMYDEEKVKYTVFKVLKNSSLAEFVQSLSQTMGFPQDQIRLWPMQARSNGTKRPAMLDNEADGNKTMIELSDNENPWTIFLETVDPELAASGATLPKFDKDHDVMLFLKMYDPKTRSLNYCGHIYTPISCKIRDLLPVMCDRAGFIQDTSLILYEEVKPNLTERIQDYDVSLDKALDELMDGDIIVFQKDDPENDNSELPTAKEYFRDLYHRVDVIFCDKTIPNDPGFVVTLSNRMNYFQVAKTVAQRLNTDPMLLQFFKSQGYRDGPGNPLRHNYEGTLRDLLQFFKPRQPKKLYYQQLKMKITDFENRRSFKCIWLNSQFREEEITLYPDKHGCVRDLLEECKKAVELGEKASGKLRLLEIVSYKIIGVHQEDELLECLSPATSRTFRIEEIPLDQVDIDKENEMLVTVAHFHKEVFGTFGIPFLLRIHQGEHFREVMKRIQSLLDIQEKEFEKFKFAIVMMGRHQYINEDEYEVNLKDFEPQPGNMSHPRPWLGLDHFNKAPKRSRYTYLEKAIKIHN
Sequence of USP9x (Q93008 whole entry, species assumed): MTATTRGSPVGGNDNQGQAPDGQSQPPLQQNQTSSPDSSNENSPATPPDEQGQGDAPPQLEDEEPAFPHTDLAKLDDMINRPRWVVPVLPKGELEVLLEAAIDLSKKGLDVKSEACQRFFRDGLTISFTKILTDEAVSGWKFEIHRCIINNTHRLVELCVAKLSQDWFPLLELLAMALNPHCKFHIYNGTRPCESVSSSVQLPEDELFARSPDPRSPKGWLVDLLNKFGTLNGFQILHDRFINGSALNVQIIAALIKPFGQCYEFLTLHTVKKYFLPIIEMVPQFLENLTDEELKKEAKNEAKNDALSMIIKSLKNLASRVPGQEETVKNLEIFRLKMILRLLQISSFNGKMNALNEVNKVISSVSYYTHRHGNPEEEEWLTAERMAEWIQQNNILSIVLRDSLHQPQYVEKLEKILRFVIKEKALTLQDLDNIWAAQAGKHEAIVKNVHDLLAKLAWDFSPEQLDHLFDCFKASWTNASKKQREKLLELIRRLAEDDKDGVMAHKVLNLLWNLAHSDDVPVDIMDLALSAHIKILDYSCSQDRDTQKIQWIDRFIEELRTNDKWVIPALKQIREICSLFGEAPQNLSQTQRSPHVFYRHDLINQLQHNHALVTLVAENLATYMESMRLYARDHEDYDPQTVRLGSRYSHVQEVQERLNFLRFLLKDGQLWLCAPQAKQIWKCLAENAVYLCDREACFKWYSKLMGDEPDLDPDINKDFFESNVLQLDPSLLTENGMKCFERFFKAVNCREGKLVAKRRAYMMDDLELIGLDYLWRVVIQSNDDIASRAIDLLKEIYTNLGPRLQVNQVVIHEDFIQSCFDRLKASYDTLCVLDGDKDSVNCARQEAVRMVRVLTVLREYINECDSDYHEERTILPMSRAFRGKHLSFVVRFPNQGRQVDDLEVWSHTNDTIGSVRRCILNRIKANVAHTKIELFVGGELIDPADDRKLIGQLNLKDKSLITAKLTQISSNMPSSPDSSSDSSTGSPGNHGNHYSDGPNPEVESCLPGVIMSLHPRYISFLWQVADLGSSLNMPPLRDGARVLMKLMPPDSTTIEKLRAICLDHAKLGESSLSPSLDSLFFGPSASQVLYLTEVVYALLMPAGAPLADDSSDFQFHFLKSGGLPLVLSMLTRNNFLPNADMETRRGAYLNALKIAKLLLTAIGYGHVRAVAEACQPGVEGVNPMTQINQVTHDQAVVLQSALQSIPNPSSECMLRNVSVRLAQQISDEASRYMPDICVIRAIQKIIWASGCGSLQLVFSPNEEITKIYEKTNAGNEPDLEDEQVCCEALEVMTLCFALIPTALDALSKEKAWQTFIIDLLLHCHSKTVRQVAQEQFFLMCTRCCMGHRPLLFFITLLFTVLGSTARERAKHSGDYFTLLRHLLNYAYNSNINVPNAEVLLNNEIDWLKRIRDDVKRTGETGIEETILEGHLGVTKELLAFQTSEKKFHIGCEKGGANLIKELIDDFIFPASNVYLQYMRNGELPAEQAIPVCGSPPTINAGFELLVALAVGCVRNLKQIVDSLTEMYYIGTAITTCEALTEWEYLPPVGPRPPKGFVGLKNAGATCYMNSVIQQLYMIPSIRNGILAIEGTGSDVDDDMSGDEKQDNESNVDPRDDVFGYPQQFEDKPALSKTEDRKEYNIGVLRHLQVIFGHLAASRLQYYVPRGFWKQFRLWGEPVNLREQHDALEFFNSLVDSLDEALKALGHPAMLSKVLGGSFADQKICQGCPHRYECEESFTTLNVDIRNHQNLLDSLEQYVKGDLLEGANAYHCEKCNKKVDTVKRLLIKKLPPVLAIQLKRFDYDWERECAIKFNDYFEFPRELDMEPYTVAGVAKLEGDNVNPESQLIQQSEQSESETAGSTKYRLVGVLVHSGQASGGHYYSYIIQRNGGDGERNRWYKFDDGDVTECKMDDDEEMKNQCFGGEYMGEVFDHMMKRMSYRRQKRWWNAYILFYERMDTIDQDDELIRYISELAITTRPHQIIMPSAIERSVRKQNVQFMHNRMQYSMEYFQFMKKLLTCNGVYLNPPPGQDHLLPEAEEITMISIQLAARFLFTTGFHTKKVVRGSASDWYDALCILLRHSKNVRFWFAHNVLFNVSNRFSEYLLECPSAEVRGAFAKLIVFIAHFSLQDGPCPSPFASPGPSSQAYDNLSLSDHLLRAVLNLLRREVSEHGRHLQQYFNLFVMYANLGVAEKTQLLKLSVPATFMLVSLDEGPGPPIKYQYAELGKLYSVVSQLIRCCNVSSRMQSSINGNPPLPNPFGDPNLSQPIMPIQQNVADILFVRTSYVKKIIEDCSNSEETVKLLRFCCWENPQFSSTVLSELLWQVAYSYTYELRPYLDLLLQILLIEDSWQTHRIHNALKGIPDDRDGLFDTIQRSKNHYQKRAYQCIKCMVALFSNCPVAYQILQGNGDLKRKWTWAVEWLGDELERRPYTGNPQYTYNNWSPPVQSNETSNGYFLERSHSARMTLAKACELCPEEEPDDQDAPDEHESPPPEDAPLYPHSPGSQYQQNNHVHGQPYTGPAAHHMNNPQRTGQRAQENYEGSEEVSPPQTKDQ

As for `Oc1ccc2ccccc2c1` [2-naphthol], in data set [1], the “cytotoxicity of C17 hydrolysis products” value was “not cytotoxic”.
Still for that read-out and setting: then `NCc1ccc(O)cc1` [4-aminomethylphenol], with “not cytotoxic”.
Take `CC(C)(C)OC(=O)NCc1ccc(OC(=O)Oc2ccccc2)cc1` [C3]: the “DUB inhibitory activity, SAR statement in words” value (“DUB inhibitory activity” below) in data set [2] is recorded as “activity was lost”.
Same read-out and setting: under `O=C(Oc1ccccc1)Oc1ccc(CNCc2ccc(Cl)cc2)cc1` [C5] stands “retained DUB inhibitory activity”.
Regarding `NCc1ccc(OC(=O)Nc2ccccc2)cc1` [C7], the “stabilization of the HMW-Ub pool (in words)” value (“stabilization” below) in data set [2] is listed as “did not stabilize”.
The same measure, in the same setting: then `NCc1ccc(NC(=O)Oc2ccccc2)cc1` [C8], with “did not stabilize”.
As for `NCc1ccc(OC(=O)Oc2ccc(Cl)cc2)cc1` [C14], the “inhibition of SENP6-catalyzed deSUMOylation of RanGap” value (from here on “inhibition … of RanGap”) in data set [3] is on record as “failed to inhibit”. Also, in [4], the “accumulation of K48-linked HMW-Ub” value is reported as “caused the accumulation” and the Bcr-Abl level entry is “decrease”. For the same compound, the EC50 (in general, the concentration at which the effect is half-maximal) in data set [5] is less than 50 µM. For the same compound, the “increase of inhibitory potency (factor)” value in [2] is reported as “approximately 10”. Moreover, the “GFP fluorescence in G76VUb-GFP assay” value in data set [6] is given as “failed to increase”.
`NCc1ccc(OC(=O)Oc2ccc(Br)cc2)cc1` [C15]: the “inhibition … of RanGap” value in data set [3] is reported as “failed to inhibit”. In [4], the “accumulation of K48-linked HMW-Ub” value is recorded as “caused the accumulation” and the Bcr-Abl level result is recorded as “decrease”. In addition, the EC50 in data set [5] is less than 50 µM. Further, the “increase of inhibitory potency (factor)” value in data set [2] is given as “approximately 10”. The “GFP fluorescence in G76VUb-GFP assay” value in data set [6] is “failed to increase”.
On to `NCc1ccc(OC(=O)Oc2ccc3ccccc3c2)cc1` [C17], for which the “HA-Ub-VS labeling of DUB bands” value in data set [7] (compound (25 μM) and HA-Ub-VS (1.5 μM) added simultaneously) is on record as “no inhibition of DUB labeling was observed”. In data set [7] (lysate treated with compound (25 μM) followed by HA-Ub-VS (1.5 μM)), the “HA-Ub-VS labeling of DUB bands” value is “decreasing the labeling of all the bands”. Further, the “HA-Ub-VS labeling of DUB bands” value in data set [7] (pre-incubated with compound (250 μM) 30 min, diluted 10-fold before HA-Ub-VS) is “labeling was reduced”. The “inhibition of USP7 (anti-USP7 immunoblot after HA-UbVS)” value in data set [8] is “inhibition of USP7 was confirmed”. Also, in data set [4], the “accumulation of K48-linked HMW-Ub” value is “caused the accumulation” and the Bcr-Abl level entry is “decrease”. The “G1 and apoptotic (sub G1) cells” value in data set [4] (24 h incubation, FACS) is reported as “dose-dependent increase”. Further, in [4] (C17 50 μM, bortezomib 6 μM, 4 h), the “Bcr-Abl degradation in the presence of bortezomib” value is listed as “did not prevent”. In [5], the EC50 is less than 50 µM. The “accumulation of soluble HMW-Ub” value in data set [1] (MCF7 cells, 50 μM, 4 h) was “caused the accumulation”. Also, in data set [1] (MCF7 cells, 4 h), the Mdm2 levels entry is on record as “decreased”, the p21/WAF1 levels result is given as “robust increase” and the p53 levels result is “concomitant increase”. In addition, the cell viability entry in data set [1] (MCF7 cells, treated every 24 h, 72 h, Alamar Blue) was “cell viability decreased”. For the same compound, the kcat as substrate in data set [9] stood at 0.02 s⁻¹. Moreover, in data set [6], the “GFP fluorescence in G76VUb-GFP assay” value is given as “failed to increase”.
With `NCc1ccc(OC(=O)Oc2cccc3ccccc23)cc1` [C18], in data set [4], the “accumulation of K48-linked HMW-Ub” value is given as “caused the accumulation” and the Bcr-Abl level result is reported as “decrease”. For the same compound, the EC50 in data set [5] was less than 50 µM. For the same compound, the “GFP fluorescence in G76VUb-GFP assay” value in [6] is recorded as “failed to increase”.
As to `CC(C)(C)OC(=O)NCc1ccc(OC(=O)Oc2ccc3ccccc3c2)cc1` [C19], the “DUB inhibitory activity” value in data set [2] is reported as “Inhibitory activity was not recovered”.
Consider `CC(C)(C)CNCc1ccc(OC(=O)Oc2ccc3ccccc3c2)cc1` [C20], for which, in data set [2], the “DUB inhibitory activity” value is listed as “Inhibitory activity was retained”.
With `CC(C)CNCc1ccc(OC(=O)Oc2ccc3ccccc3c2)cc1` [C21], the “DUB inhibitory activity” value in data set [2] is listed as “somewhat deleterious”.
On to `N/N=C/NCc1ccc(OC(=O)Oc2ccc3ccccc3c2)cc1` [C22], for which the “inhibition … of RanGap” value in data set [3] is reported as “failed to inhibit”. For the same compound, the kcat as substrate in data set [9] was determined as 0.001 s⁻¹. Also, the “DUB inhibitory activity” value in [2] is reported as “efficacious”.
Consider `CC(C)(C)OC(=O)NCc1ccc(OC(=O)Oc2ccc(Cl)cc2)cc1` [C23], for which the “DUB inhibitory activity” value in data set [2] was “Inhibitory activity was not recovered”.
Consider `O=C1/C(=C/c2ccc([N+](=O)[O-])cc2)CS(=O)(=O)C/C1=C\c1ccc([N+](=O)[O-])cc1` [G5, G5 isopeptidase inhibitor 1, reference compound], for which the “stabilization” value in data set [2] is on record as “stabilized”. The “GFP fluorescence in G76VUb-GFP assay” value in data set [6] was “No significant increase”.
As to `Cc1cc(C(=O)CN2CCCC2)c(C)n1-c1ccc(F)cc1` [IU1, reference compound], the “stabilization” value in data set [2] is recorded as “little effect”.
On to `Cc1ccc(/C=C2\CNC/C(=C\c3ccc(C)cc3)C2=O)cc1` [NSC-632839], for which the kon (in general, the rate constant with which the complex forms) in data set [10] is 49 to 140 M⁻¹ s⁻¹.
For the compound `CC(C)C[C@H](NC(=O)[C@H](Cc1ccccc1)NC(=O)c1cnccn1)B(O)O` [bortezomib, reference compound], the “stabilization” value in data set [2] was “failed to stabilize”. The “GFP fluorescence in G76VUb-GFP assay” value in data set [6] was “significantly increased”.
For chymotrypsin (Bos taurus), in data set [11], the Km (as a rule, the substrate concentration at which the rate is half of its maximum) is 1 µM and the kcat – broadly, the maximal rate divided by the concentration of active sites – was determined as 0.03 s⁻¹. Moreover, in data set [12], the Michaelis constant (Km) came out at 1 µM and the kcat stood at 0.03 s⁻¹.
